From ChEMBL document CHEMBL4480390, “Cink4T, a quinazolinone-based dual inhibitor of Cdk4 and tubulin polymerization, identified via ligand-based virtual screening, for efficient anticancer therapy” (Eur J Med Chem, 2019)
pEC50, pIC50: −log10 of the molar value. The source made the active and inactive calls. The rule behind the calls is not given here.

Columns and labels:
[1] = target: Cyclin-dependent kinase 4/cyclin D1 (Homo sapiens) (UniProt P11802+P24385); test: Inhibition of recombinant human N-terminal GST-tagged CDK4 (S4 to E303 residues)/Cyclin D1 (Q4 to I295 residues) expressed in sf9 cells at 10 uM using RBCTF as substrate measured after 1 hr by ADP-glo luminescence assay relative to control
CDK2/Cyclin A2 = CDK2/Cyclin A2 (Homo sapiens, UniProt P24941); test: Inhibition of human full length N-terminal GST-fused CDK2 (M1 to L298 residues)/human full length Cyclin-A2 (M1 to L432 residues) expressed in Sf9 cells using histone H1 as substrate measured after 1 hr by ADP-glo luminescence assay
[2] = target: CDK9/cyclin T1 (Homo sapiens) (UniProt O60563+P50750); test: Inhibition of N-terminal GST-HIS6 fusion protein tagged human full length CDK9 (M1 to F372 residues)/N-terminal HIS6-fused human Cyclin-T1 (M1 to K726 residues) expressed in Sf9 cells at 10 uM using RBCTF as substrate measured after 1 hr by ADP-glo luminescence assay relative to control
Outline: (§1)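 ADP-Glo kinase assay with 200 ng Cdk-cyclin enzyme, ATP (125 µM in 2.5x mix) and 25 µg substrate (RBCTF or RBER-CHKtide, per Cdk). Buffer: Tris, MgCl2, BSA, DTT, MnCl2 cofactor, DMSO. Reaction 1 h at 21°C; ADP-Glo 40 min, then detection reagent 40 min. Luminescence read. IC50 by 4-parameter fit; three independent experiments.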

Calu-1 = test: cells; details: Homo sapiens, Calu-1, 72 h
Cytochrome P450 1B1 = target: T1, Cytochrome P450 1B1 (Homo sapiens, UniProt Q16678); test: Inhibition of recombinant human CYP1B1 expressed in baker's yeast-derived microsomes using 7-ethoxyresorufin as substrate by fluorescence assay
T1 sequence (Q16678 whole entry): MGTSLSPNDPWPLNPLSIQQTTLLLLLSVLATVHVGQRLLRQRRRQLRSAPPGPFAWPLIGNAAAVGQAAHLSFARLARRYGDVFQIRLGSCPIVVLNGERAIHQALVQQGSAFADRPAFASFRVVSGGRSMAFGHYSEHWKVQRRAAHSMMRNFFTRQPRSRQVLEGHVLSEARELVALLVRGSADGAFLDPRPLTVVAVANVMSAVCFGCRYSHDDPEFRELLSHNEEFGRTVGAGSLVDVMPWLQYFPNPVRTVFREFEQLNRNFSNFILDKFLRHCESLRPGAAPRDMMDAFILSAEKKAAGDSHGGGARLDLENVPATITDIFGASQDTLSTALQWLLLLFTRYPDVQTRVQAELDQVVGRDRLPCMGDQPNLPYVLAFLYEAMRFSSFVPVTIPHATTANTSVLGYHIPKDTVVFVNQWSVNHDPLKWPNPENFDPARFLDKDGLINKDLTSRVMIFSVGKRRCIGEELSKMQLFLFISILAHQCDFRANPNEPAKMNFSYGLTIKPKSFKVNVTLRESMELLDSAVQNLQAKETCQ

MDA-MB-468 = test: cells; details: Homo sapiens, MDA-MB-468, 72 h
[3] = target: Cyclin-dependent kinase 1/cyclin B1 (Homo sapiens, UniProt P06493); test: Inhibition of recombinant human N-terminal GST/His6-tagged CDK1 (M1 to M297 residues)/CyclinB1 (M1 to V433 residues) expressed in Sf9 insect cells using RBCTF as substrate measured after 1 hr by ADP-glo luminescence assay
[4] = target: Cyclin-dependent kinase 4/cyclin D1 (Homo sapiens, UniProt P11802); test: Inhibition of recombinant human N-terminal GST-tagged CDK4 (S4 to E303 residues)/Cyclin D1 (Q4 to I295 residues) expressed in sf9 cells using RBCTF as substrate measured after 1 hr by ADP-glo luminescence assay
Outline: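 ADP-Glo luminescence assay of Cdk4–cyclin D1 with RBCTF substrate, 200 ng enzyme, ATP 125 µM (2.5x working mix), Tris/MgCl2/BSA/DTT/MnCl2 buffer, 1 h at 21°C, then two 40-min reagent steps. IC50 from a four-parameter variable-slope sigmoidal fit of inhibition against concentration; mean ± SD from three independent experiments.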

CDK6/cyclin D1 = CDK6/cyclin D1 (Homo sapiens, UniProt Q00534); test: Inhibition of CDK6/cyclin D1 (unknown origin) using RBER-CHKtide as substrate measured after 1 hr by ADP-glo luminescence assay; assay type: protein-complex assay; outline: as §1
T47D = test: cells; details: Homo sapiens, 72 h
Cytochrome P450 1A1 = target: T2, Cytochrome P450 1A1 (Homo sapiens, UniProt P04798); test: Inhibition of recombinant human CYP1A1 expressed in baker's yeast-derived microsomes using 7-ethoxyresorufin as substrate by fluorescence assay; assay type: ADME
T2 sequence (P04798 whole entry): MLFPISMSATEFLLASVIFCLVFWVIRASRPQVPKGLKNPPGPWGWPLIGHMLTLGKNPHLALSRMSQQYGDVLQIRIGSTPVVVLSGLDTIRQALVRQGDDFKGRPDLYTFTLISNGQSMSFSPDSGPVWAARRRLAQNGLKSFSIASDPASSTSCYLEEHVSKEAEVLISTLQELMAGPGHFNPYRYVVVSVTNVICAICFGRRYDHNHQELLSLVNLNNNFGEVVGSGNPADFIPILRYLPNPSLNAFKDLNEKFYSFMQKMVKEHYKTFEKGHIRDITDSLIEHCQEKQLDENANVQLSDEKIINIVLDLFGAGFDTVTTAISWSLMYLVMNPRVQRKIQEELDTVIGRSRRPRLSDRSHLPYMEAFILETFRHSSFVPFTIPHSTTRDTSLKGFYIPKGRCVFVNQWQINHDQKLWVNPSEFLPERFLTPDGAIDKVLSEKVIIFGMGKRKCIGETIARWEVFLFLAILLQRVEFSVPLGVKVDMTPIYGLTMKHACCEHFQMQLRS

CDK9/cyclin T1 = CDK9/cyclin T1 (Homo sapiens, UniProt P50750); test: Inhibition of N-terminal GST-HIS6 fusion protein tagged human full length CDK9 (M1 to F372 residues)/N-terminal HIS6-fused human Cyclin-T1 (M1 to K726 residues) expressed in Sf9 cells using RBCTF as substrate measured after 1 hr by ADP-glo luminescence assay
Tubulin (Sus scrofa) = Tubulin (Sus scrofa) (UniProt P02554+P02550); test: Inhibition of porcine tubulin polymerization at 5 uM incubated for 1 min by fluorescence based assay; assay type: protein assay
Outline: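 Compounds added from 10x stocks in duplicate and warmed at 37°C ≤1 min. Ice-cold tubulin pre-mix then added. Fluorescent reporter read at ex 360/em 460 nm for 60 min. Paclitaxel served as enhancer control, CaCl2 as inhibitor control.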

A549 = test: cells; details: Homo sapiens, A549, 72 h
Cytochrome P450 1A2 = target: T3, Cytochrome P450 1A2 (Homo sapiens, UniProt P05177); test: Inhibition of recombinant human CYP1A2 expressed in baker's yeast-derived microsomes using 3-cyano-7-ethoxycoumarin as substrate by fluorescence assay; assay type: ADME
T3 sequence (P05177 whole entry): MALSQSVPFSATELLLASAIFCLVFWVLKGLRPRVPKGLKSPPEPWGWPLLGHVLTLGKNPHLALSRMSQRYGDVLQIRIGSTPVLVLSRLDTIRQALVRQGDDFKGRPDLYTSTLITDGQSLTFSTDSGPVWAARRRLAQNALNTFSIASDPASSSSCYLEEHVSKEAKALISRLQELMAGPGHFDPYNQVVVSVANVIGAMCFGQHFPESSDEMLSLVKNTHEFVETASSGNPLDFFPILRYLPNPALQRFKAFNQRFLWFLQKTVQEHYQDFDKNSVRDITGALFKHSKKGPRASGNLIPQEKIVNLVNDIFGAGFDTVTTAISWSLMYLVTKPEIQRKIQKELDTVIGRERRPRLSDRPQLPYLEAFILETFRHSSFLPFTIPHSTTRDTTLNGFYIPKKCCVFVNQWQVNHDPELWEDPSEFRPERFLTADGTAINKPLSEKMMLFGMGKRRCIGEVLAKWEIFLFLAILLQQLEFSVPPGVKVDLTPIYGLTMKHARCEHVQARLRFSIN

Row | SMILES | inhibition [1] [%] | other results
1 | COc1ccc(-c2nc3ccccc3c(=O)[nH]2)cc1Oc1ccc(F)cc1 | 46 | 
2 | CCCCNC(=O)COc1ccc(-c2nc3ccccc3c(=O)[nH]2)cc1OC | 48 | 
3 | COc1cc(-c2nc3ccccc3c(=O)[nH]2)ccc1OCc1ccc(F)cc1F | 36 | 
4 | COc1ccc(-c2nc3ccccc3c(=O)[nH]2)cc1O | 0 | 
5 | C#CCOc1ccc(-c2nc3ccccc3c(=O)[nH]2)cc1OC | 38 | 
6 | COc1ccc(-c2nc3ccccc3c(=O)[nH]2)cc1OCC(=O)NC1CCCCC1 | 76 | pIC50 (CDK2/Cyclin A2): < 4.00; inhibition [2]: 8%; pEC50 (Calu-1): 5.01; pIC50 (Cytochrome P450 1B1): < 5.30; pEC50 (MDA-MB-468): < 4.30; pIC50 [3]: < 4.30; pIC50 [4]: 5.42; pIC50 (CDK6/cyclin D1): < 4.00; pEC50 (T47D): 5.09; pIC50 (Cytochrome P450 1A1): < 5.30; pIC50 (CDK9/cyclin T1): < 4.30; inhibition (Tubulin (Sus scrofa)): Active; pEC50 (A549): 5.12; pIC50 (Cytochrome P450 1A2): < 5.30
7 | O=C(COc1ccc(-c2nc3ccccc3c(=O)[nH]2)cc1)NC1CCCCC1 | 20 | 
8 | COc1ccc(-c2nc3ccccc3c(=O)[nH]2)cc1OCc1ccc(F)cc1F | 45 | 
9 | O=c1[nH]c(-c2ccc(Br)cc2)nc2ccccc12 | 31 | 
10 | O=c1[nH]c(-c2ccc([N+](=O)[O-])cc2)nc2ccccc12 | 0 | 
11 | COc1cc(-c2nc3ccccc3c(=O)[nH]2)ccc1O | 39 | 
12 | Oc1nc(-c2cccnc2)nc2ccccc12 | 36 | 
13 | COc1cc(-c2nc3ccccc3c(=O)[nH]2)ccc1Oc1ccc(Cl)cc1Cl | 55 | 
14 | CS(=O)(=O)Oc1ccc(-c2nc3ccccc3c(=O)[nH]2)cc1 | 42 | 
15 | CC(=O)c1c(C)c2cnc(Nc3ccc(N4CCNCC4)cn3)nc2n(C2CCCC2)c1=O | 95 | inhibition [2]: -4%
16 | COc1cc(-c2nc3ccccc3c(=O)[nH]2)ccc1OS(C)(=O)=O | 78 | pIC50 (CDK2/Cyclin A2): < 4.00; inhibition [2]: -5%; pEC50 (Calu-1): 5.05; pEC50 (MDA-MB-468): < 4.30; pEC50 (T47D): 5.10; inhibition (Tubulin (Sus scrofa)): Active; pEC50 (A549): 5.15
17 | O=c1[nH]c(-c2ccc(O)cc2)nc2ccccc12 | 30 | 
18 | O=c1[nH]c(-c2cccc(O)c2)nc2ccccc12 | -6 | 

The next lines start with results.

Row | inhibition [1] [%] | SMILES | other results
19 | 3 | CCOc1ccc(NC(=O)COc2cc(-c3nc4ccccc4c(=O)[nH]3)ccc2OC)cc1 | 
20 | 5 | COc1cccc(NC(=O)COc2cc(-c3nc4ccccc4c(=O)[nH]3)ccc2OC)c1 | 
21 | 26 | O=C(COc1ccc(-c2nc3ccccc3c(=O)[nH]2)cc1)Nc1ccc([N+](=O)[O-])cc1 | 
22 | 20 | COc1ccc(-c2nc3ccccc3c(=O)[nH]2)cc1OCC(=O)Nc1ccccc1 | 
23 | 0 | CCOc1ccc(NC(=O)COc2ccc(-c3nc4ccccc4c(=O)[nH]3)cc2OC)cc1 | 
24 | 30 | O=c1[nH]c(-c2ccc(Oc3ccc(F)cc3)cc2)nc2ccccc12 | 
25 | 0 | O=C(COc1ccc(-c2nc3ccccc3c(=O)[nH]2)cc1)Nc1ccc2ccccc2c1 | 
26 | 30 | O=c1[nH]c(-c2ccc(OCc3ccc(F)cc3F)cc2)nc2ccccc12 | 
27 | 5 | Cc1ccc(NC(=O)COc2ccc(-c3nc4ccccc4c(=O)[nH]3)cc2)cc1 | 
28 | 45 | O=C(COc1ccc(-c2nc3ccccc3c(=O)[nH]2)cc1)Nc1ccccc1 | 
29 | 14 | COc1ccc(NC(=O)COc2cc(-c3nc4ccccc4c(=O)[nH]3)ccc2OC)cc1 | 
30 | 0 | O=C(COc1ccc(-c2nc3ccccc3c(=O)[nH]2)cc1O)Nc1ccc(Cl)cc1 | 
31 | 89 | COc1ccccc1NC(=O)COc1ccc(-c2nc3ccccc3c(=O)[nH]2)cc1OC | pIC50 (CDK2/Cyclin A2): < 4.30; pEC50 (Calu-1): 5.22; pIC50 (Cytochrome P450 1B1): < 5.30; pEC50 (MDA-MB-468): < 4.30; pIC50 [3]: < 4.30; pIC50 [4]: 5.82; pIC50 (CDK6/cyclin D1): < 4.00; pEC50 (T47D): 5.40; pIC50 (Cytochrome P450 1A1): < 5.30; pIC50 (CDK9/cyclin T1): < 4.00; inhibition (Tubulin (Sus scrofa)): Active; pEC50 (A549): 5.52; pIC50 (Cytochrome P450 1A2): < 5.30
32 | 21 | COc1ccccc1NC(=O)COc1cc(-c2nc3ccccc3c(=O)[nH]2)ccc1OC | 
33 | 7 | COc1cc(-c2nc3ccccc3c(=O)[nH]2)ccc1OCC(=O)Nc1ccc(F)cc1 | 
34 | 41 | COc1ccc(NC(=O)COc2ccc(-c3nc4ccccc4c(=O)[nH]3)cc2OC)cc1 | 
35 | 5 | O=C(COc1ccc(-c2nc3ccccc3c(=O)[nH]2)cc1)Nc1cccc2ccccc12 | 
36 | 16 | COc1cccc(NC(=O)COc2ccc(-c3nc4ccccc4c(=O)[nH]3)cc2OC)c1 | 
37 | 41 | COc1ccc(-c2nc3ccccc3c(=O)[nH]2)cc1OCC(=O)Nc1ccccc1Cl | 
38 | 1 | COc1ccc(-c2nc3ccccc3c(=O)[nH]2)cc1OCC(=O)Nc1ccc([N+](=O)[O-])cc1 | 
39 | -5 | COc1ccc(-c2nc3ccccc3c(=O)[nH]2)cc1OCC(=O)Nc1ccccc1C | 
